Assay results collected from several papers.
Protocols differ between the studies behind these lines.
Method: competition with immobilised ligand
RPS6KA4 C-terminal kinase domain: Ribosomal protein S6 kinase alpha-4, C-terminal kinase domain (RPS6KA4, Homo sapiens, UniProt O75676)
RPS6KA4 N-terminal kinase domain: Ribosomal protein S6 kinase alpha-4, N-terminal kinase domain (RPS6KA4, Homo sapiens, UniProt O75676)

SMILES	target	test	setting	remaining binding
CNC(=O)[C@@H]1CC[C@@H](n2c(-c3ccc4cnccc4c3)nc3ccc(C(=O)NCc4cccc(C(N)=O)c4)cc32)C1	RPS6KA4 C-terminal kinase domain	binding	1 µM	99%
CN(CCCC(F)(F)F)c1nccc(-c2cnn3ncccc23)n1	RPS6KA4 N-terminal kinase domain	binding	1 µM	100%
O=C(NCc1ncc(C(F)(F)F)cc1Cl)c1ccc2c(c1)C1(CCS(=O)(=O)CC1)[C@@H](C1CC1)N2S(=O)(=O)c1ccc(F)cc1	RPS6KA4 C-terminal kinase domain	cell-free assay	1 µM	84%
COc1cnc(Nc2cccc(S(N)(=O)=O)c2)nc1N1CCN(c2ccccc2)C(=O)C1	RPS6KA4 C-terminal kinase domain	binding	1 µM	100%
CN(C)c1ncc(F)c(-c2cnn3ncccc23)n1	RPS6KA4 N-terminal kinase domain	binding	1 µM	89%
Cc1c(C(=O)O)cc(-c2ccc(C3CCNCC3)cc2)c2ccc(-c3ccc(C(F)(F)F)cc3)cc12	RPS6KA4 N-terminal kinase domain	binding	1 µM	88%
C=CC(=O)N1CCC(C(=O)NCC(=O)N2CCN(c3nc(-c4cnc(N)nc4C(F)F)nc(N4CCOCC4)n3)CC2)CC1	RPS6KA4 C-terminal kinase domain	binding	1 µM	100%
O=C(c1ccc(Nc2ncc(Cl)c(-c3cc4ccccc4s3)n2)cc1)N1CCC(N2CCCC2)CC1	RPS6KA4 C-terminal kinase domain	binding	1 µM	13%
O=C(Nc1c[nH]nc1C(=O)NC1CCNCC1)c1cc(F)cc(F)c1	RPS6KA4 N-terminal kinase domain	binding	1 µM	100%
CO[C@@H](C)c1c(Nc2ccc([C@H](N(C)C(=O)C3CCS(=O)(=O)CC3)C(F)(F)F)cc2)cnc2cc(Cl)nn12	RPS6KA4 N-terminal kinase domain	cell-free assay	1 µM	86%
Cc1cnn2ncc(-c3ccnc(N(C)C)n3)c2c1	RPS6KA4 N-terminal kinase domain	binding	1 µM	97%
c1cncc(-c2cccc(Nc3nccc(NC4CCCCC4)n3)c2)c1	RPS6KA4 N-terminal kinase domain	binding	10 µM	78%
O=C(O)[C@H]1[C@H](Cn2nnc3ccccc3c2=O)CC[C@@H]1C(=O)c1ccc(OCCC2CCOCC2)cc1	RPS6KA4 N-terminal kinase domain	cell-free assay	1 µM	100%
C[C@@H]1CCN(c2nccc(-c3cnn4ncccc34)n2)C1	RPS6KA4 C-terminal kinase domain	binding	1 µM	58%
O=C(NCCCN1CCOCC1)c1ccc(Nc2nccc(-c3cc4ccccc4s3)n2)cc1	RPS6KA4 N-terminal kinase domain	binding	1 µM	100%
Nc1ncc2c(n1)-c1c([nH]c3ccc(C#CC4CC4)cc13)CCCC2	RPS6KA4 N-terminal kinase domain	binding	1 µM	88%
O=C(N1CCS(=O)(=O)CC1)N1C[C@H](c2ccc(OC(F)(F)F)cc2)C[C@H](c2nc(C3CC3)no2)C1	RPS6KA4 N-terminal kinase domain	cell-free assay	1 µM	100%

SMILES	target	test	setting	remaining binding
O=C(c1ccc(Nc2ncc(Cl)c(-c3ccc(Cl)s3)n2)cc1)N1CCC(N2CCCC2)CC1	RPS6KA4 C-terminal kinase domain	binding	1 µM	18%
O=S(=O)(NC1CCC(c2cc(F)ccc2F)(S(=O)(=O)c2ccc(Cl)cc2)CC1)C(F)(F)F (stereo not drawn)	RPS6KA4 N-terminal kinase domain	cell-free assay	1 µM	100%
F[C@@H]1CCN(c2nccc(-c3cnn4ncccc34)n2)C1	RPS6KA4 C-terminal kinase domain	binding	1 µM	92%
COc1cnc(Nc2cccc(S(N)(=O)=O)c2)nc1N1CCN(c2ccccc2)CC1	RPS6KA4 N-terminal kinase domain	binding	1 µM	94%
Cc1noc([C@H]2C[C@@H](c3ccc(C(F)(F)F)cc3)CN(C(=O)N3CCS(=O)(=O)C3)C2)n1	RPS6KA4 N-terminal kinase domain	cell-free assay	1 µM	100%
C[C@@H](c1ccc(-n2cnc3c(N)ncnc32)cc1)N1CCc2nn(C)c(Cc3ccccc3)c2C1=O	RPS6KA4 C-terminal kinase domain	binding	0.1 µM	84%
Cc1c(NC(=O)c2cc(C(N)=O)nc3cc(F)ccc23)c(C(F)(F)F)nn1Cc1ccc(C#N)cc1	RPS6KA4 C-terminal kinase domain	cell-free assay	1 µM	85%
O=C(NCC1CCOCC1)c1n[nH]cc1NC(=O)c1c(F)cccc1F	RPS6KA4 N-terminal kinase domain	binding	1 µM	95%
Cc1cnc(Nc2ccc(C(=O)N3CCC(N4CCCC4)CC3)cc2)nc1-c1cc2ccccc2s1	RPS6KA4 C-terminal kinase domain	binding	1 µM	3.8%
N[C@@H]1CCN(c2nccc(-c3cnn4ncccc34)n2)C1	RPS6KA4 C-terminal kinase domain	binding	1 µM	100%
CCN1CCN(Cc2ccc(C(=O)Nc3ccc(C)c(Oc4ccc5c(c4)CC(=O)N5)c3)cc2C(F)(F)F)CC1	RPS6KA4 N-terminal kinase domain	binding	1 µM	100%
O=C(c1ccc(Nc2nccc(-c3cc4ccccc4s3)n2)cc1)N1CCC(N2CCCC2)CC1	RPS6KA4 C-terminal kinase domain	binding	1 µM	14%
COc1ncc2cc3ccccc3nc2c1C#N	RPS6KA4 N-terminal kinase domain	cell-free assay	5 µM	94%
c1cnn2ncc(-c3ccnc(N4CCC45COC5)n3)c2c1	RPS6KA4 C-terminal kinase domain	binding	1 µM	55%
O=C(NCCCN1CCOCC1)c1ccc(Nc2ncc(Cl)c(-c3ccc(Cl)s3)n2)cc1	RPS6KA4 C-terminal kinase domain	binding	1 µM	26%
FC(F)(F)Oc1cccc(-c2cnc3ccc(-c4ccncc4)nn23)c1	RPS6KA4 N-terminal kinase domain	binding	5 µM	97%
